From ChEMBL document CHEMBL5385953, “Antiviral Rotenoids and Isoflavones Isolated from Millettia oblata ssp. teitensis” (J Nat Prod, 2024)
The source made the active and inactive calls. The rule behind the calls is not given here.

Legend:
[1] = system: HEp-2; assay: Cytotoxicity against human HEp-2 cells measured after 3 days by CellTiter 96 aqueous one solution assay (Rvb >100 microM); type: functional; details: HEp-2, 72 h, time 3 day
[2] = system: HEp-2; assay: Cytostatic activity against human HEp-2 cells assessed as poor cell staining at 100 uM measured after 3 days by CellTiter 96 aqueous one solution assay; type: functional, cell-based; details: time 3.0 day
[3] = system: HEp-2; assay: Cytostatic activity against human HEp-2 cells assessed as poor cell staining at 20 uM measured after 3 days by CellTiter 96 aqueous one solution assay; type: functional, cell-based; details: time 3.0 day
In short: (§1)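 Compound-treated HEp-2 cells (grown in DMEM with 8% fetal calf serum and 292 μg/mL L-glutamine) were examined by microscopy alongside the tetrazolium viability assay. Cytostatic effects were scored as poor cell proliferation, altered cell shape or poor cell staining.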

[4] = Selectivity index, ratio of CC50 for human HEp-2 cells to IC50 for Human respiratory syncytial virus infected in human HEp-2 cells; type: toxicity, cell-based; details: read-out: Ratio CC50/IC50
[5] = system: HEp-2; assay: Cytostatic activity against human HEp-2 cells assessed as poor cell staining at 4.0 uM measured after 3 days by CellTiter 96 aqueous one solution assay; type: functional, cell-based; details: time 3.0 day
[6] = system: HEp-2; assay: Cytostatic activity against human HEp-2 cells assessed as poor cell staining at 0.8 to 4.0 uM measured after 3 days by CellTiter 96 aqueous one solution assay; type: functional, cell-based; details: dose 0.8-4 µM, time 3.0 day; in short: as §1
[7] = system: HEp-2; assay: Cytostatic activity against human HEp-2 cells assessed as poor cell staining at 4.0 to 100 uM measured after 3 days by CellTiter 96 aqueous one solution assay; type: functional, cell-based; details: dose 4-100 µM, time 3.0 day
[8] = system: HEp-2; assay: Cytostatic activity against human HEp-2 cells assessed as poor cell proliferation at 100 uM measured after 3 days by CellTiter 96 aqueous one solution assay; type: functional, cell-based; details: time 3.0 day; in short: as §1

Compound	CC50 [1]	other results
COc1ccc2c(c1)O[C@@H]1COc3c(cc(OC)c4c3OCO4)[C@@H]1C2=O	> 100 µM	–
CC(C)=CCOc1ccc(-c2coc3c4c(cc(O)c3c2=O)OC(C)(C)C=C4)cc1	> 100 µM	Activity [2]: Active
COc1cc2c(cc1-c1coc3c4c(c(OC)cc3c1=O)OC(C)(C)C=C4)OCO2 [ICHTHYNONE]	91 µM	Activity [3]: Active
COc1cc2c(cc1OC)C(=O)[C@@]1(O)c3cc4c(cc3OC[C@H]1O2)OCO4	> 100 µM	–
COc1ccc2c(c1)O[C@@H]1COc3cc4c(cc3[C@]1(O)C2=O)OCO4	–	Activity [3]: Active
COc1cc2c(cc1-c1coc3cc(O)ccc3c1=O)OCO2 [CUNEATIN]	> 100 µM	–
COc1cc2c(cc1OC)[C@@H]1C(=O)c3ccc4c(c3O[C@@H]1CO2)C=CC(C)(C)O4 [DEGUELIN]	–	selectivity ratio [4]: 61.6; Activity [5]: Active
COc1ccc2c(=O)c(-c3cc(OC)c4c(c3OC)OCO4)coc2c1	> 100 µM	–
COc1c(O[C@@H]2O[C@H](CO[C@H]3O[C@H](C)[C@@H](O)[C@H](O)[C@@H]3O)[C@@H](O[C@@H]3O[C@H](CO[C@H]4O[C@H](C)[C@@H](O)[C@H](O)[C@@H]4O)[C@@H](O)[C@H](O)[C@H]3O)[C@H](O)[C@H]2O)cc2c(=O)c(-c3ccc4c(c3)OCO4)coc2c1OC	> 100 µM	–
COc1ccc2c(c1)O[C@@H]1COc3cc(OC)c(OC)cc3[C@]1(O)C2=O	–	Activity [3]: Active
COc1cc2c(cc1OC)[C@]1(O)C(=O)c3ccc4c(c3O[C@@H]1CO2)C=CC(C)(C)O4	–	Activity [6]: Active
CC(C)=CCOc1ccc(-c2coc3c4c(ccc3c2=O)OC(C)(C)C=C4)cc1	> 100 µM	selectivity ratio [4]: > 47.6; Activity [7]: Active
NC(=O)c1ncn([C@@H]2O[C@H](CO)[C@@H](O)[C@H]2O)n1 [RIBAVIRIN]	> 100 µM	Activity [8]: Active
COc1ccc2c(c1)O[C@@H]1COc3cc4c(cc3[C@@H]1C2=O)OCO4	> 100 µM	–
CC1(C)C=Cc2c(ccc3c(=O)c(-c4ccc5c(c4)OCO5)coc23)O1	> 100 µM	–
COc1ccc2c(=O)c(-c3cc4c(cc3OC)OCO4)coc2c1	–	Activity [3]: Active
